# Laboratory results published in ChEMBL document CHEMBL1125159, “Synthesis and antihyperglycemic activity of novel 5-(naphthalenylsulfonyl)-2,4-thiazolidinediones” (J Med Chem, 1990).
# Calls of active or inactive are those of the source. The calls are words filed in the database; no cut-off is given here.
# How the values were obtained:
# [1] = organism: Mus musculus; assay: Percent decrease in blood glucose relative to vehicle-treated group with use of four to six mice; assay type: functional
# Outline: (§1)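 Male genetically diabetic db/db mice (C57BL/KsJ, 3–7 months old), 4–6 per group. Compound 100 mg/kg given by oral gavage once daily for 4 days in 2% Tween 80/saline. Mice fasted 18 h before the final dose. Insulin 0.5 unit/kg sc given 2 h after drug. Tail-tip blood taken 2 h later from unanesthetized mice. Plasma glucose reported as percent change versus vehicle group, mean ± SE.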
# [2] = Ionization constant for the compound; assay type: physicochemical
# [3] = organism: Mus musculus; assay: Decrease in blood glucose in mice compared to vehicle controls.; assay type: functional, organism-based; outline: as §1
# [4] = system: Mus musculus; assay: Plasma glucose level in diabetic db/db mice at a dose of 100 mg/kg per day for four days administered orally after 18-h fasted state
# [5] = system: Rattus norvegicus; assay: Blood lactate level in 24 hr fasted Sprauge-Dawley rats at a dose of 200 mg/kg per day in four divided doses which were administered intraperitoneally,; assay type: functional; settings: route intraperitoneal
# Outline: (§2)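 24 h-fasted Sprague-Dawley rats were dosed ip at 200 mg/kg per day in four divided doses. They were then anesthetized with halothane and blood was drawn from the iliac artery for blood lactate and plasma glucose. N = 8 rats per group, compared with vehicle (p < 0.05).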
# [6] = system: Mus musculus; assay: Plasma glucose level in diabetic db/db mice at a dose of 100 mg/kg per day for four days administered orally after fed state
# [7] = system: Rattus norvegicus; assay: Plasma glucose level in 24 hr fasted Sprauge-Dawley rats at a dose of 200 mg/kg per day in four divided doses which were administered intraperitoneally; assay type: functional, organism-based; outline: as §2
# [8] = system: Rattus norvegicus; assay: Evaluated for the plasma glucose level in 24 hr fasted Sprauge-Dawley rats at a dose of 200 mg/kg/day in four divided doses administered intraperitoneally; assay type: functional, organism-based; outline: as §2
# [9] = system: Rattus norvegicus; assay: Evaluated for the blood lactate level in 24 hr fasted Sprague-Dawley rats at a dose of 200 mg/kg/day in four divided doses administered intraperitoneally; assay type: functional; settings: route intraperitoneal; outline: as §2
# [10] = system: Rattus norvegicus; assay: Blood lactate level in 24 hr fasted Sprauge-Dawley rats at a dose of 200 mg/kg per day in four divided doses which were administered intraperitoneally; assay type: functional; settings: route intraperitoneal; outline: as §2
smiles,measurement,setting,value
O=C1NC(=O)C(S(=O)(=O)c2cccc3c(Br)cccc23)S1 (stereo unspecified),Decrease,[1],-29%
O=C1NC(=O)C(Cc2ccc3ccccc3c2)S1 (stereo unspecified),pKa,[2],6.83
same,Decrease,[1],-38%
COc1ccc2cc(S(=O)(=O)C3SC(=O)NC3=O)ccc2c1C(F)(F)F (stereo unspecified),Decrease,[3],inactive
O=C1NC(=O)C(S(=O)(=O)c2ccc(Br)cc2)S1 (stereo unspecified),Decrease,[3],inactive
O=C1NC(=O)C(S(=O)(=O)c2ccc3ccccc3c2)S1 (stereo unspecified),pKa,[2],3.95
same,Plasma glucose level,[4],243 mg/dL
same,Blood lactate,[5],7.2 mg/dL
same,Decrease,[1],-63%
same,Plasma glucose level,[6],352 mg/dL
same,Plasma glucose level,[7],77 mg/dL
COc1ccc2c(S(=O)(=O)C3SC(=O)NC3=O)cccc2c1C(F)(F)F (stereo unspecified),Decrease,[1],-40%
O=C1NC(=O)C(Sc2ccc3cc(O)c(O)cc3c2)S1 (stereo unspecified),Decrease,[3],inactive
O=C1NC(=O)C(S(=O)(=O)c2ccc3ccccc3c2Br)S1 (stereo unspecified),Decrease,[3],inactive
CN1C(=O)SC(C)(S(=O)(=O)c2cccc3c(Br)cccc23)C1=O (stereo unspecified),Decrease,[3],inactive
CCOC(=O)Oc1ccc2cc(SC3SC(=O)NC3=O)ccc2c1 (stereo unspecified),Decrease,[3],inactive
O=C1NC(=O)C(S(=O)(=O)Cc2ccc3ccccc3c2)S1 (stereo unspecified),Decrease,[3],inactive
COc1ccc2cc(S(=O)(=O)C3SC(=O)NC3=O)ccc2c1Br (stereo unspecified),Decrease,[3],inactive
O=C1NC(=O)C(Sc2ccc3ccccc3c2)S1 (stereo unspecified),pKa,[2],5.58
same,Decrease,[1],-29%
O=C1NC(=O)C(Sc2ccc3ccccc3c2Br)S1 (stereo unspecified),Decrease,[3],inactive
O=C1NC(=O)C([S+]([O-])c2ccc3ccccc3c2)S1 (stereo unspecified),Decrease,[3],inactive
CN1C(=O)SC(S(=O)(=O)c2cccc3c(Br)cccc23)C1=O (stereo unspecified),Decrease,[3],inactive
O=C1NC(=O)C(S(=O)(=O)c2ccc(F)cc2)S1 (stereo unspecified),Decrease,[3],inactive
O=C1NC(=O)C(Oc2ccc3ccccc3c2)S1 (stereo unspecified),Decrease,[3],inactive
O=C1NC(=O)C(CSc2ccc3ccccc3c2)S1 (stereo unspecified),Decrease,[3],inactive
O=C1NC(=O)C(S(=O)(=O)c2ccc3cc(OCc4ccccc4)ccc3c2)S1 (stereo unspecified),Decrease,[3],inactive
CC1(S(=O)(=O)c2cccc3ccccc23)SC(=O)NC1=O (stereo unspecified),Decrease,[3],inactive
CCCCCCCCS(=O)(=O)C1SC(=O)NC1=O (stereo unspecified),Decrease,[3],inactive
CCCCCCCCSC1SC(=O)NC1=O (stereo unspecified),Decrease,[3],inactive
N=C(N)NC(=N)NCCc1ccccc1 [PHENFORMIN],Plasma glucose level,[8],85 mg/dL
same,Blood lactate,[9],12.2 mg/dL
COc1cccc2cccc(S(=O)(=O)C3SC(=O)NC3=O)c12 (stereo unspecified),Decrease,[3],inactive
O=C1NC(=O)C(S(=O)(=O)c2cccc3ccccc23)S1 (stereo unspecified),Decrease,[1],-34%
CC1(COc2ccc(S(=O)(=O)C3SC(=O)NC3=O)cc2)CCCCC1 (stereo unspecified),Decrease,[3],inactive
CC1(COc2ccc(CC3SC(=O)NC3=O)cc2)CCCCC1 (stereo unspecified) [CIGLITAZONE],pKa,[2],6.82
same,Blood lactate,[10],8 mg/dL
same,Plasma glucose level,[4],285 mg/dL
same,Decrease,[1],-35%
same,Plasma glucose level,[6],313 mg/dL
same,Plasma glucose level,[7],83 mg/dL
CCOC(=O)Oc1ccc2cc(S(=O)(=O)C3SC(=O)NC3=O)ccc2c1 (stereo unspecified),Decrease,[3],inactive
CCOC(=O)Oc1cc2ccc(SC3SC(=O)NC3=O)cc2cc1OC(=O)OCC (stereo unspecified),Decrease,[1],-22%
CCOC(=O)Oc1cc2ccc(S(=O)(=O)C3SC(=O)NC3=O)cc2cc1OC(=O)OCC (stereo unspecified),Decrease,[3],inactive
COc1ccc2cc(SC3SC(=O)NC3=O)ccc2c1C(F)(F)F (stereo unspecified),Decrease,[1],-32%
O=C1NC(=O)C(Sc2ccc3cc(O)ccc3c2)S1 (stereo unspecified),Decrease,[1],-19%
